ChEMBL document CHEMBL4024711, “Design, synthesis and biological evaluation of novel nitric oxide-donating protoberberine derivatives as antitumor agents” (Eur J Med Chem, 2017)
Active and inactive are the calls of the source. No cut-off for these calls is given here.

Experiments:
[1] = Induction of NO release assessed as nitrite formation in PBS at 100 uM up to 300 mins by Griess assay
How it was run: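 Compound at 100 μM was incubated at 37 °C in PBS, pH 7.4, containing 2% DMSO and 5.0 mM L-cysteine, in acellular or HepG2 cell lysates, and sampled over time. Samples were mixed with Griess reagent at 37 °C for 15 min and read at 540 nm. Nitrite was quantified against a sodium nitrite standard curve, in triplicate.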

HepG2 = assay: Cytotoxicity against human HepG2 cells after 72 hrs by MTT assay; format: functional, cell-based; details: HepG2, 72 h
How it was run: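 MTT assay. Cells were plated and grown 24 h at 37 °C, 5% CO2, then exposed to compound in medium with 0.1% DMSO for 72 h. MTT (5 mg/mL in PBS) was added for 4 h and absorbance read at 490 nm. IC50 was taken from dose-response curves; at least three independent experiments.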

H22 = assay: Antitumor activity against human H22 cells xenografted in ICR mouse assessed as tumor growth inhibition at 20 mg/kg, iv administered once daily for 21 days measured post last dose relative to control; details: 504 h, read-out: TGI

Row | SMILES | Activity [1] | IC50 (HepG2) | inhibition in vivo at 20 mg/kg (H22)
1 | COc1cc2c(cc1OC)-c1cc3ccc(OC)c(OCCCCCCCCO[N+](=O)[O-])c3c[n+]1CC2 | Active | 3.91 µM | 
2 | COc1ccc2cc3[n+](cc2c1OCCO[N+](=O)[O-])CCc1cc2c(cc1-3)OCO2 |  | 25.2 µM | 
3 | COc1ccc2cc3[n+](cc2c1OCCCCCCO[N+](=O)[O-])CCc1cc2c(cc1-3)OCO2 |  | 8.51 µM | 
4 | COc1cc2c(cc1OC)-c1c(Br)c3ccc(OC)c(OCCCCCCCCCCO[N+](=O)[O-])c3c[n+]1CC2 |  | 3.01 µM | 
5 | COc1ccc2cc3[n+](cc2c1OCCCO[N+](=O)[O-])CCc1cc2c(cc1-3)OCO2 |  | 22 µM | 
6 | COc1ccc2cc3[n+](cc2c1OC(=O)CCCCCO[N+](=O)[O-])CCc1cc2c(cc1-3)OCO2 |  | > 100 µM | 
7 | COc1ccc2cc3[n+](cc2c1OCCCCO[N+](=O)[O-])CCc1cc2c(cc1-3)OCO2 | Active | 18.4 µM | 
8 | COc1ccc2cc3[n+](cc2c1OC(=O)CCCCCCCO[N+](=O)[O-])CCc1cc2c(cc1-3)OCO2 | Active | > 100 µM | 
9 | COc1ccc2cc3[n+](cc2c1OCCCCCCCCCCCCO[N+](=O)[O-])CCc1cc2c(cc1-3)OCO2 | Active | 2.52 µM | 
10 | O=P1(N(CCCl)CCCl)NCCCO1 (stereo not given) [CYCLOPHOSPHAMIDE ANHYDROUS] |  |  | 67.1%
11 | COc1ccc2cc3[n+](cc2c1OCCCCCCCCCCO[N+](=O)[O-])CCc1cc2c(cc1-3)OCO2 |  | 4.34 µM | 
